# Measured values: ChEMBL document CHEMBL2396626, “Exploiting drug-resistant enzymes as tools to identify thienopyrimidinone inhibitors of human immunodeficiency virus reverse transcriptase-associated ribonuclease H” (J Med Chem, 2013)
# Activity calls are given as the source filed them. No cut-off for these calls is given here.
# Key:
# [1] = Inhibition of RNase H activity of HIV-1 reverse transcriptase p66/p51 R284A mutant using 18 nucleotide 3'-fluorescein-labeled RNA/18 nucleotide 5'-dabsyl-labeled DNA hybrid as substrate after 10 mins by fluorescence spectrometric analysis; design: species or system Human immunodeficiency virus 1
# [2] = Inhibition of RNase H activity of HIV-1 reverse transcriptase p66/p51 C280A mutant using 18 nucleotide 3'-fluorescein-labeled RNA/18 nucleotide 5'-dabsyl-labeled DNA hybrid as substrate after 10 mins by fluorescence spectrometric analysis; design: species or system Human immunodeficiency virus 1
# [3] = target: Human immunodeficiency virus type 1 reverse transcriptase (Human immunodeficiency virus 1, UniProt Q72547); test: Inhibition of RNase H activity of wild type HIV-1 reverse transcriptase using 18 nucleotide 3'-fluorescein-labeled RNA/18 nucleotide 5'-dabsyl-labeled DNA hybrid as substrate after 10 mins by fluorescence spectrometric analysis
# [4] = Inhibition of RNase H activity of HIV-1 reverse transcriptase p66/p51 V276A mutant using 18 nucleotide 3'-fluorescein-labeled RNA/18 nucleotide 5'-dabsyl-labeled DNA hybrid as substrate after 10 mins by fluorescence spectrometric analysis; design: species or system Human immunodeficiency virus 1
# [5] = Inhibition of RNase H activity of HIV-1 reverse transcriptase p66/p51 T286A mutant using 18 nucleotide 3'-fluorescein-labeled RNA/18 nucleotide 5'-dabsyl-labeled DNA hybrid as substrate after 10 mins by fluorescence spectrometric analysis; design: species or system Human immunodeficiency virus 1
# [6] = test system: Human immunodeficiency virus type 1 reverse transcriptase (Human immunodeficiency virus 1), Q72547 [K103N]; test: Inhibition of HIV-1 reverse transcriptase K103N mutant at 50 uM
# [7] = test system: Human immunodeficiency virus 1; test: Inhibition of HIV-1 DNA-dependent DNA polymerase using DNA duplex as substrate at 50 uM after 15 mins by PAGE relative to control
# [8] = test system: Human immunodeficiency virus 1; test: Antiviral activity against Human immunodeficiency virus 1 RF isolate infected in human CEM-SS cells by XTT assay; assay type: functional, organism-based
# Summary of the method: (§1)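 Cytopathic-protection format: HIV-1 RF isolate in human T-cell line CEM-SS, with cell viability read by XTT-based assay.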
# [9] = target: Human immunodeficiency virus type 1 reverse transcriptase (Human immunodeficiency virus 1) (UniProt Q72547); test: Binding affinity to HIV-1 reverse transcriptase p66/p51 assessed as decrease in melting temperature at 10 uM by differential scanning fluorimetric analysis in presence of Mg2+
# [10] = target: Human immunodeficiency virus type 1 integrase (Human immunodeficiency virus 1) (UniProt Q7ZJM1); test: Inhibition of HIV-1 integrase using DNA duplex as substrate at 50 uM preincubated for 10 mins prior to substrate addition measured after 1 hr
# [11] = Selectivity ratio of CC50 for human CEM-SS cells to EC50 for Human immunodeficiency virus 1 RF isolate; assay type: ADME, cell-based
# [12] = test system: Human immunodeficiency virus type 1 reverse transcriptase (Human immunodeficiency virus 1), Q72547 [Y181C]; test: Inhibition of HIV-1 reverse transcriptase Y181C mutant at 50 uM
# [13] = test system: CEM-SS; test: Cytotoxicity against human CEM-SS cells by XTT assay; assay type: cell-based; summary of the method: as §1
# [14] = target: Human immunodeficiency virus type 1 reverse transcriptase (Human immunodeficiency virus 1) (UniProt Q72547); test: Binding affinity to HIV-1 reverse transcriptase p66/p51-RNA/DNA hybrid complex assessed as decrease in melting temperature at 10 uM by differential scanning fluorimetric analysis in presence of Mg2+
# [15] = target: Human immunodeficiency virus type 1 reverse transcriptase (Human immunodeficiency virus 1) (UniProt Q72547); test: Inhibition of RNase H activity of HIV-1 reverse transcriptase using 18 nucleotide 3'-fluorescein-labeled RNA/18 nucleotide 5'-dabsyl-labeled DNA hybrid as substrate by Yonetani-Theorell plot analysis in presence of beta-thujaplicinol
# Summary of the method: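 Yonetani-Theorell: RNase H rates at 250 nM RNA/DNA substrate, fixed enzyme, thienopyrimidinone 0–5 μM against β-thujaplicinol 0, 0.125, 0.25, 0.5, 1 μM; hydrolysis started with substrate, monitored 60 min; V0/Vi plotted and fitted to two-inhibitor equation with interaction term.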
# [16] = target: Human immunodeficiency virus type 1 reverse transcriptase (Human immunodeficiency virus 1) (UniProt Q72547); settings: 500 uM
# Human immunodeficiency virus type 1 integrase (Human immunodeficiency virus 1), sequence (Q7ZJM1 as listed by the source): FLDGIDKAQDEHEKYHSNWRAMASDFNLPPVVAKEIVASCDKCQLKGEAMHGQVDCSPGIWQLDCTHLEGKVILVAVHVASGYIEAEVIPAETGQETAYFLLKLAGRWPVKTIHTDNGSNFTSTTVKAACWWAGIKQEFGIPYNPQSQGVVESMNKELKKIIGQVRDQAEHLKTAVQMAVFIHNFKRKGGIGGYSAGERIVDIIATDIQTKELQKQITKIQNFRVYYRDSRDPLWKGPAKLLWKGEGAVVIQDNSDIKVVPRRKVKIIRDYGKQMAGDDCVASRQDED
Structure (SMILES),IC50 [1],IC50 [2],IC50 [3],IC50 [4],IC50 [5],other results
Cc1sc2nc(-c3ccc(C(F)(F)F)cc3)[nH]c(=O)c2c1C,0.23 µM,> 50 µM,1.3 µM,0.31 µM,7.5 µM,–
Cc1sc2nc(-c3ccc(Cl)c([N+](=O)[O-])c3)[nH]c(=O)c2c1C,–,–,12 µM,–,–,–
O=c1[nH]c(-c2ccc(O)cc2)nc2sc3c(c12)CCCCC3,0.65 µM,15.8 µM,3.2 µM,0.64 µM,6.6 µM,–
CCCCc1c(C)sc2nc(-c3ccc(O)c(O)c3)[nH]c(=O)c12,1.2 µM,0.49 µM,0.42 µM,0.91 µM,1.1 µM,inhibition [6]: Active; inhibition [7]: > 60%; EC50 [8]: 7.9 µM; ΔTm [9]: 0.5 °C; inhibition [10]: inactive; Ratio CC50/EC50 [11]: 3.2; inhibition [12]: Active; CC50 [13]: 25.4 µM
CCCc1c(C)sc2nc(-c3cccc(O)c3O)[nH]c(=O)c12,3.5 µM,2.9 µM,1.7 µM,4.1 µM,5.7 µM,EC50 [8]: 3.1 µM; ΔTm [9]: 0.5 °C; inhibition [10]: inactive; Ratio CC50/EC50 [11]: 4; CC50 [13]: 12.4 µM
O=C(O)c1ccc(-c2nc3sc4c(c3c(=O)[nH]2)CCCCC4)cc1,0.95 µM,> 50 µM,1.9 µM,0.46 µM,32 µM,–
Cc1sc2nc(-c3cc(O)c(O)cc3O)[nH]c(=O)c2c1C,–,–,1.6 µM,–,–,–
Cc1sc2nc(-c3ccc(C(=O)O)cc3)[nH]c(=O)c2c1C,–,–,1.6 µM,–,–,–
Cc1sc2nc(-c3cc(O)cc(O)c3)[nH]c(=O)c2c1C,–,–,5.2 µM,–,–,–
Cc1sc2nc(-c3ccc(O)c(O)c3)[nH]c(=O)c2c1C,0.3 µM,0.32 µM,0.26 µM,0.39 µM,0.28 µM,EC50 [8]: 3.8 µM; ΔTm [9]: 0.5 °C; inhibition [10]: inactive; Ratio CC50/EC50 [11]: 2.3; ΔTm [14]: 5.8 °C; inhibition [15]: Active; CC50 [13]: 8.9 µM
O=c1[nH]c(-c2cc(O)cc(O)c2)nc2sc3c(c12)CCCCC3,–,–,2.6 µM,–,–,–
Cc1sc2nc(-c3ccc([N+](=O)[O-])cc3)[nH]c(=O)c2c1C,–,–,–,–,–,ΔTm [9]: 0.5 °C
O=c1[nH]c(-c2cccc(O)c2O)nc2sc3c(c12)CCCCC3,2.9 µM,1.6 µM,1.8 µM,2.8 µM,3.6 µM,EC50 [8]: 2.7 µM; ΔTm [9]: 0.5 °C; Ratio CC50/EC50 [11]: 3.6; CC50 [13]: 9.8 µM
Cc1sc2nc(-c3cc(O)c(O)c(O)c3)[nH]c(=O)c2c1C,–,–,0.69 µM,–,–,–
O=c1[nH]c(-c2ccc(O)cc2O)nc2sc3c(c12)CCCCC3,–,–,9.3 µM,–,–,–
O=c1[nH]c(-c2ccc(O)c(O)c2)nc2sc3c(c12)CCCCC3,0.55 µM,0.26 µM,0.29 µM,0.37 µM,0.36 µM,EC50 [8]: 1.6 µM; ΔTm [9]: 0.5 °C; inhibition [10]: inactive; Ratio CC50/EC50 [11]: 4.3; ΔTm [14]: 5.9 °C; inhibition [15]: Active; CC50 [13]: 6.8 µM
Cc1sc2nc(-c3cccc(C(F)(F)F)c3)[nH]c(=O)c2c1C,–,–,> 50 µM,–,–,–
CC(C)c1ccc(O)c(=O)c(O)c1,–,–,–,–,–,ΔTm [9]: 0.5 °C; ΔTm [16]: 2 °C
Cc1sc2nc(-c3cc(O)ccc3O)[nH]c(=O)c2c1C,–,–,9.3 µM,–,–,–
Cc1sc2nc(-c3ccc(F)c(F)c3)[nH]c(=O)c2c1C,–,–,> 50 µM,–,–,–
O=c1[nH]c(-c2ccc(O)c(O)c2)nc2sc3c(c12)CCC3,0.47 µM,0.26 µM,0.32 µM,0.21 µM,0.37 µM,inhibition [6]: Active; inhibition [7]: > 60%; ΔTm [9]: 0.5 °C; inhibition [10]: inactive; inhibition [12]: Active

Structure (SMILES),IC50 [1],IC50 [2],IC50 [3],IC50 [4],IC50 [5],other results
O=c1[nH]c(-c2ccc(C(F)(F)F)cc2)nc2sc3c(c12)CCCCC3,0.54 µM,10.6 µM,3.1 µM,0.53 µM,7.2 µM,–
Cc1sc2nc(-c3ccc(O)c(F)c3)[nH]c(=O)c2c1C,–,–,> 50 µM,–,–,–
Cc1sc2nc(-c3ccccc3)[nH]c(=O)c2c1C,–,–,11.3 µM,–,–,–
O=c1[nH]c(-c2cc(O)ccc2O)nc2sc3c(c12)CCCCC3,–,–,1.7 µM,–,–,–
COc1ccc(-c2nc3sc(C)c(C)c3c(=O)[nH]2)cc1,–,–,9.1 µM,–,–,–
Cc1sc2nc(-c3ccc([N+](=O)[O-])o3)[nH]c(=O)c2c1C,–,–,16.9 µM,–,–,–
Cc1sc2nc(-c3cccnc3)[nH]c(=O)c2c1C,–,–,8.3 µM,–,–,–
CCCc1c(CC)sc2nc(-c3ccc(O)c(O)c3)[nH]c(=O)c12,1.4 µM,0.5 µM,0.59 µM,0.76 µM,0.82 µM,inhibition [6]: Active; inhibition [7]: > 60%; EC50 [8]: 9.2 µM; ΔTm [9]: 0.5 °C; inhibition [10]: inactive; Ratio CC50/EC50 [11]: 3.7; inhibition [12]: Active; CC50 [13]: 33.7 µM
Cc1sc2nc(-c3ccc(O)cc3)[nH]c(=O)c2c1C,0.2 µM,> 50 µM,0.79 µM,0.14 µM,3.7 µM,–
O=c1[nH]c(-c2ccc(O)c(O)c2)nc2sc3c(c12)CCCC3,0.92 µM,0.29 µM,0.37 µM,0.41 µM,0.46 µM,inhibition [6]: Active; inhibition [7]: > 60%; ΔTm [9]: 0.5 °C; inhibition [10]: inactive; inhibition [12]: Active
O=c1[nH]c(-c2ccc(O)c(O)c2)nc2sc3c(c12)CCCCCC3,0.28 µM,0.23 µM,0.26 µM,0.11 µM,0.29 µM,inhibition [6]: Active; inhibition [7]: > 60%; ΔTm [9]: 0.5 °C; inhibition [10]: inactive; inhibition [12]: Active
O=c1[nH]c(-c2ccccc2)nc2sc3c(c12)CCCCC3,1.3 µM,41.4 µM,4.1 µM,0.96 µM,27.9 µM,–
Cc1sc2nc(-c3ccccn3)[nH]c(=O)c2c1C,–,–,4.2 µM,–,–,–
COc1cc(-c2nc3sc(C)c(C)c3c(=O)[nH]2)ccc1O,–,–,> 50 µM,–,–,–
CCCc1c(C)sc2nc(-c3ccc(O)c(O)c3)[nH]c(=O)c12,0.8 µM,0.37 µM,0.49 µM,0.56 µM,0.57 µM,EC50 [8]: 1.9 µM; ΔTm [9]: 0.5 °C; Ratio CC50/EC50 [11]: 5.9; CC50 [13]: 11.2 µM
Cc1sc2nc(-c3cc(C(F)(F)F)cc(C(F)(F)F)c3)[nH]c(=O)c2c1C,–,–,> 50 µM,–,–,–
Cc1sc2nc(-c3cccc([N+](=O)[O-])c3)[nH]c(=O)c2c1C,0.34 µM,> 50 µM,1.5 µM,0.26 µM,–,–
Cc1sc2nc(-c3cccc(O)c3)[nH]c(=O)c2c1C,–,–,> 50 µM,–,–,–
Cc1sc2nc(-c3cc4ccccc4[nH]3)[nH]c(=O)c2c1C,0.12 µM,> 50 µM,0.48 µM,0.16 µM,0.96 µM,–
COc1ccc(-c2nc3sc(C)c(C)c3c(=O)[nH]2)cc1OC,–,–,12.6 µM,–,–,–
